Tests used:
[1] = Protein binding in mouse plasma at 1 uM after 6 hrs by equilibrium dialysis; assay type: ADME, cell-free; conditions: read-out: PPB (converted)
Summary of the method: (§1)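 Compound spiked at 1.0 µM final (0.5% DMSO) into plasma. Equilibrium dialysis against DPBS pH 7.4 across a 12–14 kD membrane for 6 h at 37 °C, in triplicate. Buffer-only controls used for nonspecific binding. Unbound fraction = acceptor/donor concentration by LC-MS/MS; reported as % bound.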

[2] = Protein binding in human plasma at 1 uM after 6 hrs by equilibrium dialysis; assay type: ADME, cell-free; conditions: read-out: PPB; summary of the method: as §1
[3] = Tmax in rat at 3 mg/kg, po via gavage by LC-MS/MS analysis; assay type: ADME, organism-based; conditions: in vivo
Summary of the method: (§2)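 Rats given 3 mg/kg by oral gavage as a suspension in 2% DMSO/98% of 0.5% CMC. EDTA plasma sampled at 0.25–24 h and analysed by LC-MS/MS. Bioavailability estimated against the 3 mg/kg i.v. arm.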

[4] = target: T1, Growth hormone secretagogue receptor type 1 (Homo sapiens, UniProt Q92847); experiment: Antagonist activity at recombinant human GHSR1a expressed in HEK293 cells assessed as inhibition of ghrelin-induced intracellular calcium release incubated for 20 secs and measured after 2 mins by FLIPR assay; assay type: functional, cell-based
Summary of the method: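 HEK293/GHSR1a cells were dye-loaded for 30-60 min. Compounds and 10 nM ghrelin were added at t = 20 s, with a 15 min compound preincubation described. Calcium response was read for 2 min. IC50 was taken from dose-response fits of the reduction in ghrelin response; mean of at least two independent runs done in triplicate.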

[5] = Oral bioavailability in rat at 3 mg/kg via gavage by LC-MS/MS analysis; assay type: ADME, organism-based; conditions: in vivo; summary of the method: as §2
[6] = Clearance in mouse liver microsomes at 0.625 uM preincubated for 5 mins followed by NADPH addition and measured after 60 mins by LC-MS/MS analysis; assay type: ADME, microsome; conditions: read-out: CLH
Summary of the method: (§3)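 Liver microsomes (0.625 mg/mL protein) in 50 mM potassium phosphate pH 7.4 with 0.625 µM test item, prewarmed 5 min at 37 °C. Reaction started with NADPH (5 mM solution). Samples taken at 0, 5, 15, 30 and 60 min into cold MeCN with internal standard, analysed by LC-MS/MS. Intrinsic clearance derived by the half-life approach.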

Mus musculus [7] = experiment: Anti-obesity activity in C57BL/6J mouse assessed as inhibition of anamorelin-induced increase in food intake by measuring cumulative food intake at 10 mg/kg, ip pretreated for 10 mins followed by anamorelin addition and measured after 8 hrs post dose (reference value: 2.97 +/- 0.09 g); assay type: functional
Summary of the method: (§4)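 Male C57BL/6J mice (18–22 g at arrival), fed ad libitum. Dosed 10 mg/kg i.p. at t = 0 in 10% DMAC/6% Solutol HS 15/84% PBS, then anamorelin 30 mg/kg p.o. (0.5% CMC) at 10 min. Cumulative food intake recorded at 1, 2, 4, 8 and 24 h; n=6 per group; mean ± SEM; ANOVA with Dunnett test versus vehicle+anamorelin.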

Mus musculus [8] = experiment: Anti-obesity activity in C57BL/6J mouse assessed as inhibition of anamorelin-induced increase in food intake by measuring cumulative food intake at 30 mg/kg, po pretreated for 10 mins followed by anamorelin addition and measured after 24 hrs post dose (reference value: 8.31 +/- 0.2 g)
[9] = Clearance in rat liver microsomes at 0.625 uM preincubated for 5 mins followed by NADPH addition and measured after 60 mins by LC-MS/MS analysis; assay type: ADME, microsome; conditions: read-out: CLH; summary of the method: as §3
Mus musculus [10] = experiment: Anti-obesity activity in C57BL/6J mouse assessed as inhibition of anamorelin-induced increase in food intake by measuring cumulative food intake at 30 mg/kg, po pretreated for 10 mins followed by anamorelin addition and measured after 2 hrs post dose (reference value: 1.37 +/- 0.05 g)
[11] = Clearance in human liver microsomes at 0.625 uM preincubated for 5 mins followed by NADPH addition and measured after 60 mins by LC-MS/MS analysis; assay type: ADME, microsome; conditions: read-out: CLH; summary of the method: as §3
Mus musculus [12] = experiment: Anti-obesity activity in C57BL/6J mouse assessed as inhibition of anamorelin-induced increase in food intake by measuring cumulative food intake at 10 mg/kg, ip pretreated for 10 mins followed by anamorelin addition and measured after 2 hrs post dose (reference value: 1.37 +/- 0.05 g); assay type: functional; summary of the method: as §4
[13] = Half life in rat at 3 mg/kg, iv after 24 hrs by LC-MS/MS analysis; assay type: ADME, organism-based; conditions: in vivo
Summary of the method: (§5)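 Rats given 3 mg/kg i.v. via tail vein, in 2% DMSO/50% of 40% HP-β-CD. EDTA plasma sampled at 0.08–24 h and analysed by LC-MS/MS, calibration range 5-5000 ng/mL.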

[14] = Ratio of drug level in brain to plasma of rat at 3 mg/kg, iv after 2 hrs by LC-MS/MS analysis; assay type: ADME, organism-based; conditions: read-out: BPR
Summary of the method: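 Rats given 3 mg/kg i.v. Brain collected 2 h post-dose after CO2 euthanasia and homogenized in 5 volumes of PBS pH 7.4. Brain and plasma levels measured by LC-MS/MS; ratio taken from the 2 h concentrations.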

[15] = Volume of distribution in rat at 3 mg/kg, iv after 24 hrs by LC-MS/MS analysis; assay type: ADME, organism-based; conditions: in vivo; summary of the method: as §5
[16] = Half life in rat at 3 mg/kg, po via gavage by LC-MS/MS analysis; assay type: ADME, organism-based; conditions: in vivo; summary of the method: as §2
[17] = Protein binding in rat plasma at 1 uM after 6 hrs by equilibrium dialysis; assay type: ADME, cell-free; conditions: read-out: PPB; summary of the method: as §1
Mus musculus [18] = experiment: Anti-obesity activity in C57BL/6J mouse assessed as inhibition of anamorelin-induced increase in food intake by measuring cumulative food intake at 10 mg/kg, ip pretreated for 10 mins followed by anamorelin addition and measured after 24 hrs post dose (reference value: 8.31 +/- 0.2 g); assay type: functional; summary of the method: as §4
[19] = target: T1, Growth hormone secretagogue receptor type 1; experiment: Agonist activity at recombinant human GHSR1a expressed in HEK293 cells assessed as induction of intracellular calcium release after 15 mins by FLIPR assay; assay type: functional, cell-based; conditions: hek293
Summary of the method: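 HEK293 cells stably expressing human GHSR1a, seeded 24 h before the run, then loaded with calcium dye for 30-60 min at room temperature or 37 °C. DMSO-dissolved compounds were added and intracellular calcium release was monitored by FLIPR fluorescence.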

MDR1 = experiment: Apparent permeability across apical to basolateral side in MDCK2 cells expressing human MDR1 at 1 uM after 90 mins in absence of MDR1 inhibitor cyclosporine A by LC-MS/MS analysis; assay type: ADME, cell-based, Canis lupus familiaris, MDCK-II; conditions: dog, MDCK-MDR1
Summary of the method: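 MDR1-MDCKII monolayers grown 4 days on transwell inserts, with integrity checked by TEER. Test item at 1 µM in HBSS/10 mM HEPES/25 mM glucose pH 7.4, in duplicate, added to the apical side. Receiver sampled after 90 min at 37 °C and analysed by LC-MS/MS; Papp = (dMr/dt)/(A×C0).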

Mus musculus [20] = experiment: Anti-obesity activity in C57BL/6J mouse assessed as inhibition of anamorelin-induced increase in food intake by measuring cumulative food intake at 10 mg/kg, ip pretreated for 10 mins followed by anamorelin addition and measured after 1 hr post dose (reference value: 0.63 +/- 0.04 g); assay type: functional; summary of the method: as §4

T1 sequence (Q92847 whole entry): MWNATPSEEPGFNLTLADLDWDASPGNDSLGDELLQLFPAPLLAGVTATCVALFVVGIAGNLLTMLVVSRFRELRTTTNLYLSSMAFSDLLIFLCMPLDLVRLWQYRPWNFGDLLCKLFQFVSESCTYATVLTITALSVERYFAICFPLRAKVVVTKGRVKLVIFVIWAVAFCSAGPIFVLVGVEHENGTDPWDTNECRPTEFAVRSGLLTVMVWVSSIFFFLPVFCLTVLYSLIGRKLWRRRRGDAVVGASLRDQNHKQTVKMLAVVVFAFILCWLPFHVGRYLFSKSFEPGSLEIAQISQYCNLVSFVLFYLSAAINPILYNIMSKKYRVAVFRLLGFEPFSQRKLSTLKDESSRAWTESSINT

Structure (SMILES): Cc1cc(-c2ccc3c(c2)CC[C@H]3N2CCC(N(C)C(=O)N[C@@H](C)c3ccc(C#CC4CC4)c(Cl)c3Cl)CC2)ncn1
- fraction unbound at 6 h, 1 µM [1]: 0.0002
- fraction unbound at 6 h, 1 µM [2]: 0.0001
- Tmax [3]: 6.7 h
- IC50 [4]: 68.2 nM
- bioavailability [5]: 27%
- microsomal CLint at 0.625 µM [6]: < 10 µL/min/mg
- Activity (Mus musculus [7]): 2.78 g
- Activity (Mus musculus [8]): 7.42 g
- microsomal CLint at 0.625 µM [9]: 57.8 µL/min/mg
- Activity (Mus musculus [10]): 0.86 g
- microsomal CLint at 0.625 µM [11]: 74.7 µL/min/mg
- Activity (Mus musculus [12]): 0.56 g
- half-life [13]: 6.49 h
- Kp at 2 h [14]: 1.86
- Vd [15]: 8.48 L/kg
- half-life [16]: 15.8 h
- fraction unbound at 6 h, 1 µM [17]: 0.0001
- Activity (Mus musculus [18]): 7.63 g
- EC50 [19]: Not Active
- Papp A→B at 1.5 h, 1 µM (MDR1): 3.9 ×10⁻⁶ cm/s
- Activity (Mus musculus [20]): 0.13 g
